# Measurements pooled from the literature.
# Protocols differ between the studies behind these lines.
# Effect on: enzyme activity
# Mode: inhibitor
# CDK5 with p35: Cyclin-dependent kinase 5, with p35 (CDK5, Homo sapiens, UniProt Q00535)
# CDK5 with p25: Cyclin-dependent kinase 5, with p25 (CDK5, Homo sapiens, UniProt Q00535)
SMILES,target,test,conditions,remaining activity [%]
CC(C)(O)[C@H]1CC[C@H](Nc2ccc3ncc(-c4cccc(C(F)(F)F)c4)n3n2)CC1,CDK5 with p35,,1 µM,97.7
O=C(Nc1cnn(-c2csc(C(=O)NC3COC3)c2)c1)Nc1c(F)cccc1Cl,CDK5 with p35,,5 µM,94.3
CCN(CC)c1ccc(C2=NNC(=O)CC2C)cc1[N+](=O)[O-] (centres unmarked),CDK5 with p25,,10 µM,113
CC[C@H](C)[C@H](NC(=O)[C@H](CCC(N)=O)NC(=O)[C@H](CC(C)C)NC(=O)[C@H](CCSC)NC(=O)[C@H](CCCCN)NC(=O)[C@H](CO)NC(=O)[C@H](CO)NC(=O)[C@H](CCSC)NC(=O)[C@H](CC(C)C)NC(=O)[C@H](CC(N)=O)NC(=O)[C@@H](NC(=O)[C@@H](NC(=O)[C@H](CO)NC(=O)[C@H](CC(C)C)NC(=O)[C@H](CS)NC(=O)[C@H](CCCNC(=N)N)NC(=O)[C@H](CC(=O)O)NC(=O)[C@H](Cc1c[nH]c2ccccc12)NC(=O)[C@H](Cc1ccccc1)NC(=O)[C@H](C)NC(=O)[C@H](CCC(=O)O)NC(=O)[C@@H](N)CCCCN)C(C)C)[C@@H](C)CC)C(=O)N[C@@H](CC(N)=O)C(=O)N[C@@H](C)C(=O)O,CDK5 with p25,radiometric,"250 µM, 20 min",41
CC(C)(C)c1nc(-c2cccc(NS(=O)(=O)c3c(F)cccc3F)c2F)c(-c2ccnc(N)n2)s1,CDK5 with p35,radiometric,1 µM,82
O=C(Nc1cnn(-c2csc(C(=O)NC3COC3)c2)c1)Nc1ccccc1Cl,CDK5 with p35,,5 µM,95.4
CCCOc1ccc(OC)c(F)c1C(=O)c1ccc(C(=O)N[C@@H]2CNC[C@H]2NC(=O)c2ccc3[nH]ncc3c2)cc1,CDK5 with p25,,50 nM,114
Cc1cnc(NC2CCOCC2)nc1-n1cnc(C(=O)NC(CN)c2cc(F)cc(Cl)c2)c1 (centres unmarked),CDK5 with p25,radiometric,1 µM,2
Cc1ccc(C(=O)Nc2ccc(CN3CCN(C)CC3)c(C(F)(F)F)c2)cc1C#Cc1cnc2cccnn12,"Cyclin-dependent kinase 5 (CDK5, Homo sapiens, UniProt Q00535)",,23.5 nM,98
COc1cc(Cl)c(C(=O)N[C@@H](CN[C@H]2CC[C@@H](N)CC2)Cc2ccc(C#N)cc2)cc1-c1ccc(CN[C@H](C)c2ccc(C)cc2)o1,CDK5 with p35,,1 µM,88
Cc1sc(C(=O)NC2COC2)cc1-n1cc(NC(=O)Nc2c(F)cccc2Cl)cn1,CDK5 with p35,,10 µM,103
